In brackets after ≈: the same amount, converted by molar mass.
Tests used:
Assay type in all cases: functional
[1] = tested on: Bacillus subtilis; experiment: Antibacterial activity against Bacillus subtilis […] after 24 to 48 hrs by agar dilution method
How it was run: (§1)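 Agar dilution per NCCLS. Compounds were dissolved in 15%–30% DMSO in water, serially two-fold diluted in distilled water (11 dilutions) and incorporated into hot Mueller–Hinton agar at a tenfold further dilution. Inocula from blood slants were adjusted to about 10^5–10^6 CFU/mL in 0.90% saline and spotted onto the plates, then incubated at 36.5 °C for 24–48 h. MIC was the lowest concentration giving complete growth inhibition; run in triplicate.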

[2] = tested on: Escherichia coli; experiment: Antibacterial activity against Escherichia coli ATCC 25922 after 24 to 48 hrs by agar dilution method; how it was run: as §1
[3] = tested on: Staphylococcus aureus; experiment: Antibacterial activity against […] Staphylococcus aureus ATCC 29213 after 24 to 48 hrs by agar dilution method
How it was run: (§2)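 Agar dilution per NCCLS. Compounds at 1.28 mg/mL stock in 15%–30% DMSO/water, two-fold serial dilutions (11 total) in water, mixed 1:10 into hot Mueller-Hinton agar. Inocula from blood slants adjusted to about 10^5–10^6 CFU/mL in 0.90% saline, spotted onto plates, incubated 36.5 °C for 24–48 h. MIC is the lowest concentration giving complete growth inhibition. Run in triplicate.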

[4] = tested on: Staphylococcus epidermidis; experiment: Antibacterial activity against […] Staphylococcus epidermidis ATCC 35984 after 24 to 48 hrs by agar dilution method; details: RP62A; how it was run: as §2
[5] = tested on: Staphylococcus aureus; experiment: Antibacterial activity against […] Staphylococcus aureus in iv dosed neutropenic mouse systemic infection model assessed as increase in mouse survival measured on day 4
How it was run: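 Male and female mice made neutropenic with ip cyclophosphamide, 150 mg/kg for four days, then 100 mg/kg one day before inoculation. Infected ip with 0.5 mL MRSA at 10^9 CFU/mL, 10 per group. About 1 h later dosed iv at 2, 3, 4.46, 6.64 and 10 mg/kg in 0.5 mL soybean lecithin:sterile water (1:30). Endpoint was survival at day 4. ED50 calculated by Reed–Muench using the Hill equation.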

Compound | MIC [1] | MIC [2] | MIC [3] | MIC [4] | Activity [5] | ED50 ([5]; 96 h)
C=C[C@]1(C)C[C@@H](OC(=O)CSc2nc(O)cc(NC(C)=O)n2)[C@]2(C)[C@H](C)CC[C@]3(CCC(=O)[C@H]32)[C@@H](C)[C@@H]1O | 32 µg/mL (≈ 58.6 µM) | 8 µg/mL (≈ 14.7 µM) |  |  |  | 
C=C[C@]1(C)C[C@@H](OC(=O)CSc2nc(N)cc(OC)n2)[C@]2(C)[C@H](C)CC[C@]3(CCC(=O)[C@H]32)[C@@H](C)[C@@H]1O | 16 µg/mL (≈ 30.9 µM) | 32 µg/mL (≈ 61.8 µM) | 1 µg/mL (≈ 1.93 µM) | 0.5 µg/mL (≈ 0.966 µM) |  | 
C=C[C@]1(C)C[C@@H](OC(=O)CSCCN(CC)CC)[C@]2(C)[C@H](C)CC[C@]3(CCC(=O)[C@H]32)[C@@H](C)[C@@H]1O.O=C(O)/C=C/C(=O)O [TIAMULIN FUMARATE] | 32 µg/mL | 8 µg/mL | 0.5 µg/mL | 0.25 µg/mL | Dose-dependent effect | 5.95 mg/kg
C=C[C@]1(C)C[C@@H](OC(=O)CSc2nc(O)cc(NC(=O)[C@H](N)C(C)C)n2)[C@]2(C)[C@H](C)CC[C@]3(CCC(=O)[C@H]32)[C@@H](C)[C@@H]1O | 8 µg/mL (≈ 13.3 µM) | 64 µg/mL (≈ 106 µM) | 1 µg/mL (≈ 1.66 µM) | 0.125 µg/mL (≈ 0.207 µM) |  | 
C=C[C@]1(C)C[C@@H](OC(=O)CSc2nc(O)cc(NC(=O)[C@@H]3CCCCN3)n2)[C@]2(C)[C@H](C)CC[C@]3(CCC(=O)[C@H]32)[C@@H](C)[C@@H]1O | 16 µg/mL (≈ 26 µM) | 16 µg/mL (≈ 26 µM) | 4 µg/mL (≈ 6.51 µM) | 1 µg/mL (≈ 1.63 µM) |  | 
C=C[C@]1(C)C[C@@H](OC(=O)CSc2nc(N)cc(O)n2)[C@]2(C)[C@H](C)CC[C@]3(CCC(=O)[C@H]32)[C@@H](C)[C@@H]1O | 32 µg/mL (≈ 63.5 µM) | 16 µg/mL (≈ 31.8 µM) | 0.25 µg/mL (≈ 0.496 µM) | 0.125 µg/mL (≈ 0.248 µM) |  | 
C=C[C@]1(C)C[C@@H](OC(=O)CSc2nc(O)cc(NC(=O)[C@H]3CCCCN3)n2)[C@]2(C)[C@H](C)CC[C@]3(CCC(=O)[C@H]32)[C@@H](C)[C@@H]1O | 16 µg/mL (≈ 26 µM) | 32 µg/mL (≈ 52 µM) | 8 µg/mL (≈ 13 µM) | 2 µg/mL (≈ 3.25 µM) |  | 
C=C[C@]1(C)C[C@@H](OC(=O)CSc2nc(N)cc(=O)n2C)[C@]2(C)[C@H](C)CC[C@]3(CCC(=O)[C@H]32)[C@@H](C)[C@@H]1O | 16 µg/mL (≈ 30.9 µM) | 32 µg/mL (≈ 61.8 µM) | 2 µg/mL (≈ 3.86 µM) | 1 µg/mL (≈ 1.93 µM) |  | 
C=C[C@]1(C)C[C@@H](OC(=O)CSc2nc(O)cc(NC(=O)[C@@H](N)C(C)C)n2)[C@]2(C)[C@H](C)CC[C@]3(CCC(=O)[C@H]32)[C@@H](C)[C@@H]1O | 16 µg/mL (≈ 26.5 µM) | 32 µg/mL (≈ 53.1 µM) | 2 µg/mL (≈ 3.32 µM) | 0.5 µg/mL (≈ 0.829 µM) |  | 

Source: ChEMBL document CHEMBL3608216, “Synthesis and evaluation of novel pleuromutilin derivatives with a substituted pyrimidine moiety” (2015)
